M1 agonist: M1 muscarinic receptor agonism. CHO-M1 cells, Fluo-4 calcium fluorescence, agonist mode; active compounds read high. B-score at 10 µM. 64,000 tested, 3% active. AID 626;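 active = fluorescence rise, raw or as B-score row- and column-corrected plate score, outside the 99.7% band of its plate's samples, either direction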
S1P1 ag-PAM: S1P1 (human) agonism or agonism potentiation. activation, % at 9.5 µM. AID 449. S1P1 CRE-bla cells, forskolin, beta-lactamase FRET, potentiator mode; S1P1 agonist co-added at EC20, 2 nM; 100% = saturating reference agonist, 0% = basal. P21453. 56,000 tested, 0.57% active;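 active = activation above a cutoff set at the mean activation of all tested compounds plus 3 SD, cut at about 54% in these data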;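 note: forskolin at 4 µM as EC80 and the EC20 agonist is SEW2871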
TNAP act mid DEA: activates human TNAP at intermediate phosphate acceptor concentration. P05186. purified TNAP, CDP-star luminescence, 100 mM DEA, 30 min; active compounds read high; scale: 0 levamisole-inhibited, 1 vehicle-only enzyme. activation factor at 20 µM. 64,000 tested, under 10 active. AID 813;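 active = activation factor of at least 2 at 20 µM, relative to controls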
D1 mod: allosteric modulators of human D1 dopamine receptor. AID 641. 58,000 tested, 5.9% active. B-score at 10 µM. P21728. HEK293 D1, CRE-luciferase, dopamine EC30 potentiation; actives deviate in either direction;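 active = luminescence count or its row- and column-corrected plate score outside the 99.7% band of the plate's sample wells, on either side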
M1 antagonist: blocks the rat M1 muscarinic receptor response to acetylcholine; CHO-M1 cells, Fluo-4 calcium, ACh EC80 antagonist mode; active compounds read low; B-score at 10 µM; 64,000 tested, 3.4% active; AID 628;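 active = calcium fluorescence response, raw or row-and-column corrected B-score, differing from the plate sample mean either way at a set confidence level, mostly lower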
S1P3 agonist: activates the human S1P3 receptor. Q99500. S1P3 NFAT-BLA reporter cells, agonism, FRET ratio; relative to 1 µM S1P, basal subtracted. activation, % at 4.5 µM. 60,000 tested, 0.1% active. AID 373;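 active = activation above the screen-wide mean plus 3 SD, cut at about 4.5% in these data, passing the limit was not always enough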
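Assay system: stable CHO line with human S1P3, Gα16, NFAT-BLA reporter; Detection: FRET β-lactamase substrate fluorescence, excitation 405 nm, 460/535 nm emission ratio, background-subtracted; Read-out: percent activation versus median 1 µM S1P response, basal-subtracted, per plate; Incubation: cells plated overnight, compound 4 h 37 °C, substrate 2 h RT.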
M1 agonist conf: confirmation of rat M1 muscarinic receptor agonists; fluorescence change (max-min) at 10 µM; 1,700 tested, 19% active; shares compounds with M1 agonist; CHO-M1 cells, Fluo-4 calcium fluorescence, agonist mode; actives lie on both sides; AID 1488;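 active = fluorescence change differs from the solvent-only DMSO control mean at a set confidence level in both duplicate runs; inconclusive = differs from solvent-only control mean in just one of two runs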;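 note: an EC20 dose of acetylcholine follows compound addition during the same imaging run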
M4 ag counter: rat M4 muscarinic agonism, M1 counter-screen; shares compounds with M1 agonist; CHO M4/Gqi5 cells, Fluo-4 calcium fluorescence, agonist mode; actives lie on both sides; AID 1741; 1,700 tested, 9% active; fluorescence change (max-min) at 10 µM;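 active = fluorescence change differing from the plate's solvent-only control wells at 99.7% confidence in both duplicates, whether higher or lower; inconclusive = differs from solvent controls in only one of two duplicates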
Target sequence (P08485 whole entry, looked up): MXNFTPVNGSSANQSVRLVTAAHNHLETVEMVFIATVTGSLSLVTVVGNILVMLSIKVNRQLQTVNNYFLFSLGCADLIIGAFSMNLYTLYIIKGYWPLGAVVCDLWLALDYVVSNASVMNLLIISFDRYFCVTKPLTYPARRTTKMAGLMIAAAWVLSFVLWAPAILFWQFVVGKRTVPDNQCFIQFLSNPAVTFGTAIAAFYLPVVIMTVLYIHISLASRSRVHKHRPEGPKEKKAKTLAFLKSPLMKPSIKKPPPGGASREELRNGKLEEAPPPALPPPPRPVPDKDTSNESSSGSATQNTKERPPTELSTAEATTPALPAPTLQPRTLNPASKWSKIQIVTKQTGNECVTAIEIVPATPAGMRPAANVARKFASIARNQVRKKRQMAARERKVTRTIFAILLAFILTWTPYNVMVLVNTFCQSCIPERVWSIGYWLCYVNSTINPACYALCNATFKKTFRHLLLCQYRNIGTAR
Hits are given with their value; . = inactive; ? = inconclusive; / = no result shown. Hits are enriched below; roughly 11% of the tested compounds scored in any of these assays.

SMILES | M1 agonist | S1P1 ag-PAM | TNAP act mid DEA | D1 mod | M1 antagonist | S1P3 agonist | M1 agonist conf | M4 ag counter
C=CCN1C(=O)C2C(C(=O)NC)C3C=CC2(O3)C1C(=O)NCc1ccc(OC)cc1 (stereo not given) | . | / | . | . | . | / | / | /
COc1ccc(OC)c(S(=O)(=O)N(C)CC(=O)N2CCN(c3ccccc3F)CC2)c1 | . | . | . | . | . | . | / | /
COc1ccccc1NC(=O)NC1(C(=O)N2CCC(O)CC2)CCCCC1 | . | . | . | . | . | . | / | /
CCOCCCNC(=O)N[C@@H](Cc1ccccc1)C(=O)OC | . | . | . | . | . | . | / | /
Cc1cc(CN2C(=O)c3ccccc3C2=O)no1 | . | . | . | . | . | . | / | /
Cc1cc(C)c2cc3c(ccn3C3OC[C@H](O)[C@H](O)[C@H]3O)cc2n1 (stereo not given in full) | 36.3 | . | . | . | . | . | 201 | .
CC(C)c1cc(CN2CCN(CCC#N)CC2)cc(C(C)C)c1O | 27 | . | . | . | . | . | . | .
COc1ccc(CN(Cc2ccccn2)C(=O)CN2C(=O)C(C)Oc3ccccc32)cc1 (stereo not given) | 14.6 | . | . | . | . | . | . | .
CC(=O)OC1=C(C#N)Cn2ccc3cccc1c32 | 9 | . | . | . | . | . | . | .
COC(=O)c1cccc(C(=O)Nc2cnc3ccccc3c2)n1 | 3.74 | . | . | . | . | . | . | ?
CN(C)c1ccc(/C=C/c2cc[n+]([O-])cc2)cc1 | 247 | . | . | . | . | . | 876 | 895
CC1CN(c2nc3ccccc3nc2C(C#N)C(=O)OC2CCCCC2)CC(C)O1 (stereo not given) | 38 | . | . | . | . | . | ? | .
Cc1cc(NC(=O)CCCC(=O)NCc2cccs2)no1 | . | . | . | . | . | . | / | /
CCCn1c(=S)[nH]c2cc(C(=O)N3CCCC(C(=O)OCC)C3)ccc2c1=O (stereo not given) | 3.3 | / | . | . | . | / | . | ?
CN1CCN(c2ncnc3c2cnn3-c2ccc(Cl)cc2)CC1 | 2.87 | . | . | -6.24 | . | . | ? | .
CCN(CC)P1(=O)OC(c2cc(OC)c(OC)c(OC)c2)=Nc2c1c(C)nn2-c1ccccc1 (stereo not given) | 4.4 | / | . | . | . | / | . | .
COc1cc2c(=O)nc3n(c2cc1OC)C(c1ccccc1)N=C(N)N3 (stereo not given) | 2.4 | . | . | . | . | . | . | .
CCCCCCOC(=O)C(C#N)c1nc2ccccc2nc1N1CCN(CC)CC1 (stereo not given) | 4.1 | . | . | -4.1 | . | . | . | .
COc1ccc(C2CC(=O)N3CN(c4ccc(C)c(Cl)c4)CSC3=C2C#N)cc1OC (stereo not given) | 10 | . | . | / | . | . | ? | .
COc1ccc(CNC(=O)c2ccc(N3CCCC3=O)cc2)cc1 | . | / | . | . | . | / | / | /
O=C(c1ccco1)N1CCN(c2ncnc3c2oc2ccccc23)CC1 | 14.1 | . | . | / | . | . | . | .
COc1ccc(N2CCN(c3ncnc4nc[nH]c34)CC2)cc1 | . | . | . | . | . | . | / | /
CCOC(=O)c1ccc(-n2c(=O)[nH]c3ccccc3c2=O)cc1 | -1.99 | . | . | . | . | . | ? | .
Cc1[nH]c2ccc(-c3nnc(SCC(=O)N4CCCc5ccccc54)o3)cc2c1C | 45 | . | . | . | . | . | ? | .
COc1ccc(CC(=O)Nc2cccc(-c3nnc(-c4ccc(C)cc4)o3)c2)cc1OC | . | . | . | . | . | . | / | /
CN(C)CCNC(=O)COc1cccc(Cl)c1 | . | . | . | . | . | . | / | /

Screens deposited in PubChem by several laboratories.
